Measurements taken from ChEMBL document CHEMBL3352149, “Promiscuity and selectivity in covalent enzyme inhibition: a systematic study of electrophilic fragments” (J Med Chem, 2014).

Tests used:
[1] = test system: Escherichia coli; assay: Inhibition of Escherichia coli MetAP at 25 uM after 20 mins by HPLC analysis
Method in brief: (§1)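 Endpoint assay. Enzyme (50 nM) was preincubated with 25 μM compound for 20 min at 37 °C in 50 mM Tris pH 7.5, 100 mM NaCl, 100 μM CoCl2, 0.075% BSA. MGMM substrate (400 μM) was then added for 15 min (human MetAP-1) or 20 min (E. coli MetAP). Reactions were stopped with TFA. GMM product was quantified by RP-HPLC, UV 214 nm. Triplicate.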

[2] = target: Prothrombin (Bos taurus) (UniProt P00735); assay: Inhibition of Bovine thrombin using Boc-Val-Pro-Arg-AMC as substrate compound preincubated at 25 uM for 15 mins by fluorescence assay
Method in brief: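 Bovine thrombin (final 10 nM) was preincubated 15 min with 25 μM compound in 50 mM Tris-HCl pH 7.5, 150 mM NaCl, 0.05% Tween 20. The reaction was started with Boc-Val-Pro-Arg-AMC (50 μM final). Fluorescence (ex 355/em 460 nm) was monitored continuously for 10 min; activity taken as slope (RFU/s). Triplicate.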

[3] = test system: Escherichia coli; assay: Inhibition of wild-type Escherichia coli MurD compound preincubated for 10 mins before substrate addition at 25 uM measured after 15 mins by LC-MS method
Method in brief: (§2)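 E. coli wild-type enzyme (4 nM) was preincubated with 25 μM compound for 10 min at 37 °C. Enzymatically generated nucleotide-sugar substrate (~200 μM) plus ATP (~200 μM), or NADPH 200 μM for MurB, was added for 10 min. Reactions were started with amino-acid cosubstrate (MurC–F) or EP-UNAG (MurB), run 15 min at 37 °C, and quenched with formic acid. Product was measured by negative-ESI LC-MS EIC peak area. MgCl2: MurC 10, MurD/E 2, MurF 5 mM; MurB had 5 mM KCl. All in 50 mM NH4HCO3, 0.07% BSA, 1% DMSO; triplicate.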

[4] = test system: Escherichia coli; assay: Inhibition of wild-type Escherichia coli MurE compound preincubated for 10 mins before substrate addition at 25 uM measured after 15 mins by LC-MS method; method in brief: as §2
[5] = GSH reactivity of the compound assessed as adducts formation by RP-HPLC analysis
Method in brief: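 Fresh aqueous glutathione (10 mM solution) was added to 50 mM Tris-maleate buffer, pH 7.5. The reaction was started with compound from 10 mM DMSO stock (final 250 μM). Mixtures were followed by reversed-phase HPLC on an ODS column with a gradient to 100% B; rate constants are given in l·mol⁻¹·s⁻¹.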

[6] = test system: Escherichia coli; assay: Inhibition of wild-type Escherichia coli MurB compound preincubated for 10 mins before substrate addition at 25 uM measured after 15 mins by LC-MS method; method in brief: as §2
[7] = target: Genome polyprotein (dengue virus type 2) (UniProt P12823); assay: Inhibition of Dengue virus serotype 2 NS2B-NS3 protease at 50 uM
[8] = target: Methionine aminopeptidase 1 (Homo sapiens) (UniProt P53582); assay: Inhibition of human MetAP at 25 uM after 20 mins by HPLC analysis; method in brief: as §1
[9] = test system: Escherichia coli; assay: Inhibition of wild-type Escherichia coli MurC compound preincubated for 10 mins before substrate addition at 25 uM measured after 15 mins by LC-MS method; method in brief: as §2
[10] = test system: Escherichia coli; assay: Inhibition of wild-type Escherichia coli MurF compound preincubated for 10 mins before substrate addition at 25 uM measured after 15 mins by LC-MS method; method in brief: as §2
[11] = test system: Escherichia coli; assay: Inhibition of wild-type Escherichia coli MurA compound preincubated for 10 mins before substrate addition at 25 uM measured after 15 mins by LC-MS method
[12] = target: Genome polyprotein (West Nile virus) (UniProt P06935); assay: Inhibition of West Nile virus NS2B-NS3 protease at 50 uM
Sequence of Genome polyprotein (West Nile virus) (P06935 whole entry): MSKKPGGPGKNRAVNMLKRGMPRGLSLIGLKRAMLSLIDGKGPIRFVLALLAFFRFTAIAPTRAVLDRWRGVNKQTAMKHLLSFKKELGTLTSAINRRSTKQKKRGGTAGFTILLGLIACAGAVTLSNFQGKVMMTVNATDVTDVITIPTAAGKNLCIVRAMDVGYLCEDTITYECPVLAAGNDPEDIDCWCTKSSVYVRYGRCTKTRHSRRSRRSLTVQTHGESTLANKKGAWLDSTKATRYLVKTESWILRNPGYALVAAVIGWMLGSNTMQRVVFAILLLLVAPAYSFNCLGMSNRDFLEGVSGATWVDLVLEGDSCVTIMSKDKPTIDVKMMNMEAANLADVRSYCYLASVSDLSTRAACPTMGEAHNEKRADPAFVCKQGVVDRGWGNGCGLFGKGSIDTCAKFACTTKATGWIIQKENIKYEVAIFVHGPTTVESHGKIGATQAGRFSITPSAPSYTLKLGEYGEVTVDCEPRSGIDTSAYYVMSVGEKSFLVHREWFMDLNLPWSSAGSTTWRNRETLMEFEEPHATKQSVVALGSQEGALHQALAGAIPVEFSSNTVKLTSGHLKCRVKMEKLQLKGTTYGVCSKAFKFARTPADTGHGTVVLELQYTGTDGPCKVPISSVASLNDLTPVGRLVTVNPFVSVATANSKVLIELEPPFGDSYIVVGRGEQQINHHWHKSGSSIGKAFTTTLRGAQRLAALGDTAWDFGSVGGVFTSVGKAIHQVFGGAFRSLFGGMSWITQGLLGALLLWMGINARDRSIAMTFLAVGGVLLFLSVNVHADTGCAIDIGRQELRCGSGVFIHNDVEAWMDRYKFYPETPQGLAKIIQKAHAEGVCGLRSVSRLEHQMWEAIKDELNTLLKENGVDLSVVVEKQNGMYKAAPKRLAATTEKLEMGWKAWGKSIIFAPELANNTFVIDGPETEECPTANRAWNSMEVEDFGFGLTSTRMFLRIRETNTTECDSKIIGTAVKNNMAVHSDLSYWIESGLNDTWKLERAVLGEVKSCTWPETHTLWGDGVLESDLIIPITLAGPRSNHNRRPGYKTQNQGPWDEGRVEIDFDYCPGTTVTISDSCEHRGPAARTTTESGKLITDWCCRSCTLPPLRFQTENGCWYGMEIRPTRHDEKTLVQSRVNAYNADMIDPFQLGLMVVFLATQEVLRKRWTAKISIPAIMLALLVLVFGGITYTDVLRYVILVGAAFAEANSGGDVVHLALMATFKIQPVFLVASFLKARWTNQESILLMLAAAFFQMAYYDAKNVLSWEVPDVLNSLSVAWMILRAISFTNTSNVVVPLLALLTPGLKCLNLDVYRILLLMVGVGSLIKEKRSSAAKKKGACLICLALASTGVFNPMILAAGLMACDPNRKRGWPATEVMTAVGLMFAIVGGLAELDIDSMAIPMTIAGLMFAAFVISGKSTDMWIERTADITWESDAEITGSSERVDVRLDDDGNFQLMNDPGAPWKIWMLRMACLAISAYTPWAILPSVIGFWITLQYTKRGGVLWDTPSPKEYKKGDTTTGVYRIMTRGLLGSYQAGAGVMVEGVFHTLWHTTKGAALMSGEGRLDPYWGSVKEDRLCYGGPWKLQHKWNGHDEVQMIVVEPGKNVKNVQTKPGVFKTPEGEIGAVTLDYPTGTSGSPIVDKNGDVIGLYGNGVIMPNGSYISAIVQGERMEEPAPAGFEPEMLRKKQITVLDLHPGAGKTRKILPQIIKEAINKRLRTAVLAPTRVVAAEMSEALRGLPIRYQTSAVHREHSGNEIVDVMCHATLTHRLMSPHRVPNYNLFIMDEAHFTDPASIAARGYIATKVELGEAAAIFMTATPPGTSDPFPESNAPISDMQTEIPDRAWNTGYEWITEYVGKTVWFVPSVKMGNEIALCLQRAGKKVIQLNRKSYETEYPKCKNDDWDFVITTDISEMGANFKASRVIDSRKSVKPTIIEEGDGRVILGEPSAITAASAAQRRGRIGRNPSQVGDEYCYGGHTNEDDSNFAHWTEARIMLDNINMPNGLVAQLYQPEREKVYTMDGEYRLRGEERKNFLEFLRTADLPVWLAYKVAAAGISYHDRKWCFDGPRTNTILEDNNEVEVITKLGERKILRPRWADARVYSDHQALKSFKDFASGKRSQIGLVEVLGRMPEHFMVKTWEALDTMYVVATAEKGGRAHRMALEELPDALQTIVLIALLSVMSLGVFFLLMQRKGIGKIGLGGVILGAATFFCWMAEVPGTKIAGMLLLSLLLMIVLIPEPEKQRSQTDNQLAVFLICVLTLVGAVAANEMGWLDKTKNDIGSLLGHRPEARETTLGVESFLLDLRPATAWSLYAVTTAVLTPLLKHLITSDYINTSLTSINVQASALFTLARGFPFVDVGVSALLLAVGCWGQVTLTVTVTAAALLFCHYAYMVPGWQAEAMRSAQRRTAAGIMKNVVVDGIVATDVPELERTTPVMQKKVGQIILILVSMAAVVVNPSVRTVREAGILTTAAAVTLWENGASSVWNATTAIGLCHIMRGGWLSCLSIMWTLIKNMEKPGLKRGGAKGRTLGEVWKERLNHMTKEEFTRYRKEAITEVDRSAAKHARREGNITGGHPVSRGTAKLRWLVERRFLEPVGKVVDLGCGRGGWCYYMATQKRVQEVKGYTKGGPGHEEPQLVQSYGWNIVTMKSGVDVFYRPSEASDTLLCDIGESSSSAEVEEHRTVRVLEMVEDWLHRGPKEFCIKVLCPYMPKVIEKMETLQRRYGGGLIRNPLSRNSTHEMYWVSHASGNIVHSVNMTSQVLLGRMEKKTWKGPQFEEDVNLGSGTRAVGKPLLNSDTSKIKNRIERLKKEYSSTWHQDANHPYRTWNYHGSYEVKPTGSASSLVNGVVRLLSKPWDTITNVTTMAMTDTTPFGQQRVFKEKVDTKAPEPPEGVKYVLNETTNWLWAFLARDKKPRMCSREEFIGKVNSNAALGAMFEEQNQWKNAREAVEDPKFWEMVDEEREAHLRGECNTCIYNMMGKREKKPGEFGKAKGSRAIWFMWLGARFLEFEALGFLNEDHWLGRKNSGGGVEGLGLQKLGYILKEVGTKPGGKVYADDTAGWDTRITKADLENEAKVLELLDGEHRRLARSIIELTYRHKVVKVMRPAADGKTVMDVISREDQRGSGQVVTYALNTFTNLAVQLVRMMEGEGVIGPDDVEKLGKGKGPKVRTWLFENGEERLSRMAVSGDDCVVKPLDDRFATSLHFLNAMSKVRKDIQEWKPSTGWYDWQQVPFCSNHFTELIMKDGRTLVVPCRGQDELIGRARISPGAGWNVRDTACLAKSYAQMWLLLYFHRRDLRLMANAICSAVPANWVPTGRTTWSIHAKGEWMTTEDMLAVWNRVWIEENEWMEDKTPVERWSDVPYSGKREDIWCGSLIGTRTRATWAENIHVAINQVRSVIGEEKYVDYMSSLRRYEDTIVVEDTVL

Row | inhibition [1] [%] | inhibition [2] [%] | inhibition [3] [%] | inhibition [4] [%] | inhibition [6] [%] | inhibition [7] [%] | inhibition [8] [%] | inhibition [9] [%] | inhibition [10] [%] | inhibition [11] [%] | inhibition [12] [%] | Compound | Activity [5] [L/mol/s]
1 | < 15 | < 15 | < 15 | < 15 | < 15 | < 15 | < 15 | < 15 | < 15 | < 15 | < 15 | O=C(CCl)Nc1ccc([N+](=O)[O-])cc1 | < 0.1
2 | < 15 | < 15 | < 15 | < 15 | 20 | < 15 | < 15 | < 15 | < 15 | < 15 | < 15 | C=CCNc1ccc([N+](=O)[O-])cc1 | < 0.1
3 | < 15 | < 15 | < 15 | < 15 | < 15 | < 15 | < 15 | < 15 | < 15 | < 15 | < 15 | N#CCC(=O)Nc1ccc([N+](=O)[O-])cc1 | < 0.1
4 | < 15 | < 15 | < 15 | < 15 | < 15 | < 15 | < 15 | < 15 | < 15 | < 15 | < 15 | CNC(=O)CC#N | < 0.1
5 | < 15 | < 15 | < 15 | < 15 | < 15 | < 15 | < 15 | < 15 | < 15 | 17 | < 15 | COc1ccc(NC(=O)n2ccnc2)cc1 | < 0.1
6 | < 15 | < 15 | < 15 | < 15 | < 15 | < 15 | < 15 | < 15 | < 15 | < 15 | < 15 | O=C(Nc1ccc([N+](=O)[O-])cc1)n1ccnc1 | < 0.1
7 | < 15 | < 15 | < 15 | 20 | < 15 | < 15 | < 15 | 14 | < 15 | < 15 | < 15 | CNC(=O)C[S+](C)C | 
8 | < 15 | < 15 | < 15 | < 15 | < 15 | < 15 | < 15 | < 15 | < 15 | < 15 | 18 | CCCCC(NC(=O)CC#N)C(=O)OC (centres undefined) | < 0.1
9 | < 15 | < 15 | < 15 | < 15 | 17 | < 15 | < 15 | < 15 | < 15 | < 15 | < 15 | C=CCNc1ccc(F)cc1 | < 0.1
10 | < 15 | < 15 | < 15 | < 15 | < 15 | < 15 | < 15 | < 15 | 15 | < 15 | < 15 | C=CCNc1ccc(C)cc1 | < 0.1
11 | < 15 | < 15 | < 15 | 15 | < 15 | < 15 | < 15 | < 15 | < 15 | < 15 | < 15 | C[S+](C)CC(=O)Nc1ccc(F)cc1 | 
12 | < 15 | < 15 | < 15 | < 15 | < 15 | < 15 | < 15 | < 15 | < 15 | < 15 | < 15 | Cc1ccc(NC(=O)n2ccnc2)cc1 | < 0.1
13 | < 15 | < 15 | < 15 | < 15 | < 15 | < 15 | < 15 | < 15 | < 15 | < 15 | < 15 | C=CCNCc1ccccc1 | < 0.1
14 | < 15 | < 15 | < 15 | < 15 | < 15 | < 15 | < 15 | < 15 | < 15 | < 15 | < 15 | Cc1ccc(NC(=O)CC#N)cc1 | < 0.1
15 | < 15 | < 15 | < 15 | < 15 | < 15 | < 15 | < 15 | < 15 | < 15 | < 15 | < 15 | C=CCNC(CCCC)C(=O)OC (centres undefined) | < 0.1
16 | < 15 | < 15 | < 15 | < 15 | < 15 | < 15 | < 15 | < 15 | < 15 | < 15 | < 15 | C[S+](C)CC(=O)NCCc1ccccc1 | 
17 | < 15 | < 15 | < 15 | < 15 | < 15 | < 15 | < 15 | < 15 | < 15 | < 15 | < 15 | C[S+](C)CC(=O)NCc1ccccc1 | 
18 | < 15 | < 15 | < 15 | 17 | < 15 | < 15 | < 15 | < 15 | < 15 | < 15 | < 15 | C[S+](C)CC(=O)NC1CCCC1 | 

Row | Compound | inhibition [1] [%] | inhibition [2] [%] | inhibition [3] [%] | inhibition [4] [%] | inhibition [6] [%] | inhibition [7] [%] | inhibition [8] [%] | inhibition [9] [%] | inhibition [10] [%] | inhibition [11] [%] | inhibition [12] [%] | Activity [5] [L/mol/s]
19 | C=CCNC1CCCC1 | < 15 | < 15 | < 15 | < 15 | 17 | < 15 | < 15 | < 15 | < 15 | < 15 | < 15 | < 0.1
20 | O=C(CCl)Nc1ccc(F)cc1 | < 15 | < 15 | < 15 | < 15 | < 15 | < 15 | < 15 | < 15 | < 15 | < 15 | < 15 | < 0.1
21 | Cc1ccc(NC(=O)CCl)cc1 | < 15 | < 15 | < 15 | < 15 | < 15 | < 15 | < 15 | < 15 | < 15 | < 15 | < 15 | < 0.1
22 | C=CCNCCc1ccccc1 | < 15 | < 15 | < 15 | < 15 | < 15 | < 15 | < 15 | < 15 | < 15 | < 15 | < 15 | < 0.1
